Data taken from ChEMBL document CHEMBL4842367, “Strategies toward Discovery of Potent and Orally Bioavailable Proteolysis Targeting Chimera Degraders of Androgen Receptor for the Treatment of Prostate Cancer” (J Med Chem, 2021).

biological target: T1, Protein cereblon/Androgen receptor (Homo sapiens, UniProt P10275+Q96SW2); experiment: Protac activity at CRBN/AR in human VCaP cells assessed as induction of AR degradation at 0.001 uM measured after 24 hrs by western blot analysis relative to control; assay type: cell-based; settings: not given
T1 sequence (P10275 whole entry, looked up): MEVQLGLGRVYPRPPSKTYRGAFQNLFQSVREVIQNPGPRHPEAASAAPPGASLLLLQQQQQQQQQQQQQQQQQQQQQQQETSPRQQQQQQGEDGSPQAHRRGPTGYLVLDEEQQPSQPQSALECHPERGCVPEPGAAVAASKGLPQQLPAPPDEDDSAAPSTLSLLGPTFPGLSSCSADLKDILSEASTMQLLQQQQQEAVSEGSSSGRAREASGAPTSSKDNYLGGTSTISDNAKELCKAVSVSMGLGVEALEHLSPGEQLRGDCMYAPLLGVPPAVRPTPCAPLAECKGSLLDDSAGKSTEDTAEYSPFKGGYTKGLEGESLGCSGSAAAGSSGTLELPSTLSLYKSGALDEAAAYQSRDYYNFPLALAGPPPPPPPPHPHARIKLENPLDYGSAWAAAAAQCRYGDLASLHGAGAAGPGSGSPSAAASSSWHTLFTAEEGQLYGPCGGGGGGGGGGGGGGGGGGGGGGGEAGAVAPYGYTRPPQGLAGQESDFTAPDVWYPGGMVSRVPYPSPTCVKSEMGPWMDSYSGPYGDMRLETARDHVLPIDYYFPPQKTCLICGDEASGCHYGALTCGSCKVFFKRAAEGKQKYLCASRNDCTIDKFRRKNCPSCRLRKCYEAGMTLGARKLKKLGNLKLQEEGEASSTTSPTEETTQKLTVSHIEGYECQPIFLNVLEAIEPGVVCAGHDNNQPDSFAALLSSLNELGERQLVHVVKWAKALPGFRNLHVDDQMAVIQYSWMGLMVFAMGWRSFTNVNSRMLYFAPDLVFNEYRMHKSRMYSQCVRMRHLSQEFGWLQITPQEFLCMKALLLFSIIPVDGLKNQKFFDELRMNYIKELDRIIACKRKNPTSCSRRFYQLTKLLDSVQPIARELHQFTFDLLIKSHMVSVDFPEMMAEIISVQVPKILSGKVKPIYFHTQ
T1 sequence (Q96SW2 whole entry, looked up): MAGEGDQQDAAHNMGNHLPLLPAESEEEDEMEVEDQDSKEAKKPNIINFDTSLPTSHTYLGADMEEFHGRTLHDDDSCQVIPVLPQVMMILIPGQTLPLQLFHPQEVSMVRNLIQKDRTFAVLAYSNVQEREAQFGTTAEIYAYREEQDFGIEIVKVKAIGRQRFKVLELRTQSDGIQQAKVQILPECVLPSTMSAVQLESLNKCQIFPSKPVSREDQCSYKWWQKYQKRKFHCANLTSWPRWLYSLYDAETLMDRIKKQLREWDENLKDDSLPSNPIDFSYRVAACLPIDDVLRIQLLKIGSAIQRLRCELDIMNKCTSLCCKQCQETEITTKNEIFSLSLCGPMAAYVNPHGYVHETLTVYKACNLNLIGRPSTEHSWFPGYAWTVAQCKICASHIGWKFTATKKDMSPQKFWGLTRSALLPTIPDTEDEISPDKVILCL

Activity [%] | SMILES
42 | CC1(C)[C@H](NC(=O)c2ccc(N3CCN(CCCCNc4ccc5c(c4)C(=O)N(C4CCC(=O)NC4=O)C5=O)CC3)cc2)C(C)(C)[C@H]1Oc1ccc(C#N)c(Cl)c1 (stereo partly specified)
58 | CC1(C)[C@H](NC(=O)c2ccc(N3CCN(CCNc4ccc5c(c4)C(=O)N(C4CCC(=O)NC4=O)C5=O)CC3)cc2)C(C)(C)[C@H]1Oc1ccc(C#N)c(Cl)c1 (stereo partly specified)
12 | CC1(C)[C@H](NC(=O)c2ccc(N3CCN(CCCCCNc4ccc5c(c4)C(=O)N(C4CCC(=O)NC4=O)C5=O)CC3)cc2)C(C)(C)[C@H]1Oc1ccc(C#N)c(Cl)c1 (stereo partly specified)

Continued, molecule first:

SMILES | Activity [%]
CC1(C)[C@@H](NC(=O)c2ccc(N3CCN(CC4CCN(c5ccc6c(c5)C(=O)N(C5CCC(=O)NC5=O)C6=O)CC4)CC3)cc2)C[C@@H]1Oc1ccc(C#N)c(Cl)c1 (stereo partly specified) | < 5
CC1(C)[C@H](NC(=O)c2ccc(N3CCN(CCCCNc4cccc5c4C(=O)N(C4CCC(=O)NC4=O)C5=O)CC3)cc2)C(C)(C)[C@H]1Oc1ccc(C#N)c(Cl)c1 (stereo partly specified) | 7
CC1(C)[C@H](NC(=O)c2ccc(C(=O)N3CCN(CC4CCN(c5ccc6c(c5)C(=O)N(C5CCC(=O)NC5=O)C6=O)CC4)CC3)cc2)C(C)(C)[C@H]1Oc1ccc(C#N)c(Cl)c1 (stereo partly specified) | 76
CC1(C)[C@H](NC(=O)c2ccc(NCCCCCNc3ccc4c(c3)C(=O)N(C3CCC(=O)NC3=O)C4=O)cc2)C(C)(C)[C@H]1Oc1ccc(C#N)c(Cl)c1 (stereo partly specified) | 49
CC1(C)[C@H](NC(=O)c2ccc(N3CCN(CCCNc4cccc5c4C(=O)N(C4CCC(=O)NC4=O)C5=O)CC3)cc2)C(C)(C)[C@H]1Oc1ccc(C#N)c(Cl)c1 (stereo partly specified) | < 5

system: not listed separately; experiment: Plasma concentration in CB17 SCID mouse at 10 mg/kg, po measured after 3 hr by LC-MS/MS analysis; assay type: ADME, organism-based; settings: not given
How it was run: (§1)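 Single oral gavage at 10 mg/kg in 100% PEG200 to non-tumor-bearing male mice; three mice per time point, blood collected at 1, 3 and 6 h, plasma obtained by centrifugation and measured by LC–MS/MS; reported as mean ± SD.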

concentration at 3 h [ng/mL] | SMILES
919 | CC1(C)[C@H](NC(=O)c2ccc(N3CCN(CCNc4ccc5c(c4)C(=O)N(C4CCC(=O)NC4=O)C5=O)CC3)cc2)C(C)(C)[C@H]1Oc1ccc(C#N)c(Cl)c1 (stereo partly specified)
55.9 | CC1(C)[C@H](NC(=O)c2ccc(NCCCCCNc3ccc4c(c3)C(=O)N(C3CCC(=O)NC3=O)C4=O)cc2)C(C)(C)[C@H]1Oc1ccc(C#N)c(Cl)c1 (stereo partly specified)

biological target: T1, Protein cereblon/Androgen receptor; experiment: Protac activity at CRBN/AR in human VCaP cells assessed as induction of AR degradation at 0.1 uM measured after 24 hrs by western blot analysis relative to control; assay type: cell-based; settings: not given

Activity [%] | SMILES
84 | CC1(C)[C@H](NC(=O)c2ccc(N3CCN(CCCCNc4ccc5c(c4)C(=O)N(C4CCC(=O)NC4=O)C5=O)CC3)cc2)C(C)(C)[C@H]1Oc1ccc(C#N)c(Cl)c1 (stereo partly specified)
79 | CC1(C)[C@H](NC(=O)c2ccc(N3CCN(CCNc4ccc5c(c4)C(=O)N(C4CCC(=O)NC4=O)C5=O)CC3)cc2)C(C)(C)[C@H]1Oc1ccc(C#N)c(Cl)c1 (stereo partly specified)
85 | CC1(C)[C@H](NC(=O)c2ccc(N3CCN(CCCCCNc4ccc5c(c4)C(=O)N(C4CCC(=O)NC4=O)C5=O)CC3)cc2)C(C)(C)[C@H]1Oc1ccc(C#N)c(Cl)c1 (stereo partly specified)

Continued, molecule first:

SMILES | Activity [%]
CC1(C)[C@@H](NC(=O)c2ccc(N3CCN(CC4CCN(c5ccc6c(c5)C(=O)N(C5CCC(=O)NC5=O)C6=O)CC4)CC3)cc2)C[C@@H]1Oc1ccc(C#N)c(Cl)c1 (stereo partly specified) | 75
CC1(C)[C@H](NC(=O)c2ccc(N3CCN(CCCCNc4cccc5c4C(=O)N(C4CCC(=O)NC4=O)C5=O)CC3)cc2)C(C)(C)[C@H]1Oc1ccc(C#N)c(Cl)c1 (stereo partly specified) | 47
CC1(C)[C@H](NC(=O)c2ccc(NCCCCCNc3ccc4c(c3)C(=O)N(C3CCC(=O)NC3=O)C4=O)cc2)C(C)(C)[C@H]1Oc1ccc(C#N)c(Cl)c1 (stereo partly specified) | 89
CC1(C)[C@H](NC(=O)c2ccc(N3CCN(CCCNc4cccc5c4C(=O)N(C4CCC(=O)NC4=O)C5=O)CC3)cc2)C(C)(C)[C@H]1Oc1ccc(C#N)c(Cl)c1 (stereo partly specified) | < 5

biological target: T1, Protein cereblon/Androgen receptor; experiment: Protac activity at CRBN/AR in human VCaP cells assessed as induction of AR degradation at 0.01 uM measured after 24 hrs by western blot analysis relative to control; assay type: cell-based; settings: not given
How it was run: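 VCaP cells treated 24 h at 1, 10, 100 and 1000 nM; lysed in RIPA with protease/phosphatase inhibitors, run on 4–12% SDS-PAGE, blotted to PVDF. AR bands background-subtracted and normalized to loading control; degradation relative to DMSO, average of three independent experiments.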

Activity [%] | SMILES
63 | CC1(C)[C@H](NC(=O)c2ccc(N3CCN(CCCCNc4ccc5c(c4)C(=O)N(C4CCC(=O)NC4=O)C5=O)CC3)cc2)C(C)(C)[C@H]1Oc1ccc(C#N)c(Cl)c1 (stereo partly specified)
83 | CC1(C)[C@H](NC(=O)c2ccc(N3CCN(CCNc4ccc5c(c4)C(=O)N(C4CCC(=O)NC4=O)C5=O)CC3)cc2)C(C)(C)[C@H]1Oc1ccc(C#N)c(Cl)c1 (stereo partly specified)
59 | CC1(C)[C@H](NC(=O)c2ccc(N3CCN(CCCCCNc4ccc5c(c4)C(=O)N(C4CCC(=O)NC4=O)C5=O)CC3)cc2)C(C)(C)[C@H]1Oc1ccc(C#N)c(Cl)c1 (stereo partly specified)

Continued, molecule first:

SMILES | Activity [%]
CC1(C)[C@@H](NC(=O)c2ccc(N3CCN(CC4CCN(c5ccc6c(c5)C(=O)N(C5CCC(=O)NC5=O)C6=O)CC4)CC3)cc2)C[C@@H]1Oc1ccc(C#N)c(Cl)c1 (stereo partly specified) | 19
CC1(C)[C@H](NC(=O)c2ccc(N3CCN(CCCCNc4cccc5c4C(=O)N(C4CCC(=O)NC4=O)C5=O)CC3)cc2)C(C)(C)[C@H]1Oc1ccc(C#N)c(Cl)c1 (stereo partly specified) | 40
CC1(C)[C@H](NC(=O)c2ccc(NCCCCCNc3ccc4c(c3)C(=O)N(C3CCC(=O)NC3=O)C4=O)cc2)C(C)(C)[C@H]1Oc1ccc(C#N)c(Cl)c1 (stereo partly specified) | 84
CC1(C)[C@H](NC(=O)c2ccc(N3CCN(CCCNc4cccc5c4C(=O)N(C4CCC(=O)NC4=O)C5=O)CC3)cc2)C(C)(C)[C@H]1Oc1ccc(C#N)c(Cl)c1 (stereo partly specified) | < 5

biological target: T1, Protein cereblon/Androgen receptor; experiment: Protac activity at CRBN/AR in human VCAP cells assessed as induction of AR degradation at 1 uM by western blot analysis relative to control; assay type: cell-based; settings: time 24.0 hrs

Activity [%] | SMILES
82 | CC1(C)[C@H](NC(=O)c2ccc(N3CCN(CCCCNc4ccc5c(c4)C(=O)N(C4CCC(=O)NC4=O)C5=O)CC3)cc2)C(C)(C)[C@H]1Oc1ccc(C#N)c(Cl)c1 (stereo partly specified)
76 | CC1(C)[C@H](NC(=O)c2ccc(N3CCN(CCNc4ccc5c(c4)C(=O)N(C4CCC(=O)NC4=O)C5=O)CC3)cc2)C(C)(C)[C@H]1Oc1ccc(C#N)c(Cl)c1 (stereo partly specified)
60 | CC1(C)[C@H](NC(=O)c2ccc(N3CCN(CCCCCNc4ccc5c(c4)C(=O)N(C4CCC(=O)NC4=O)C5=O)CC3)cc2)C(C)(C)[C@H]1Oc1ccc(C#N)c(Cl)c1 (stereo partly specified)

More lines, now with the values behind:

SMILES | Activity [%]
CC1(C)[C@@H](NC(=O)c2ccc(N3CCN(CC4CCN(c5ccc6c(c5)C(=O)N(C5CCC(=O)NC5=O)C6=O)CC4)CC3)cc2)C[C@@H]1Oc1ccc(C#N)c(Cl)c1 (stereo partly specified) | 90
CC1(C)[C@H](NC(=O)c2ccc(N3CCN(CCCCNc4cccc5c4C(=O)N(C4CCC(=O)NC4=O)C5=O)CC3)cc2)C(C)(C)[C@H]1Oc1ccc(C#N)c(Cl)c1 (stereo partly specified) | 32
CC1(C)[C@H](NC(=O)c2ccc(NCCCCCNc3ccc4c(c3)C(=O)N(C3CCC(=O)NC3=O)C4=O)cc2)C(C)(C)[C@H]1Oc1ccc(C#N)c(Cl)c1 (stereo partly specified) | 97
CC1(C)[C@H](NC(=O)c2ccc(N3CCN(CCCNc4cccc5c4C(=O)N(C4CCC(=O)NC4=O)C5=O)CC3)cc2)C(C)(C)[C@H]1Oc1ccc(C#N)c(Cl)c1 (stereo partly specified) | 9

system: not listed separately; experiment: Plasma concentration in CB17 SCID mouse at 10 mg/kg, po measured after 1 hr by LC-MS/MS analysis; assay type: ADME, organism-based; settings: not given; how it was run: as §1

concentration at 1 h [ng/mL] | SMILES
1240 | CC1(C)[C@H](NC(=O)c2ccc(N3CCN(CCNc4ccc5c(c4)C(=O)N(C4CCC(=O)NC4=O)C5=O)CC3)cc2)C(C)(C)[C@H]1Oc1ccc(C#N)c(Cl)c1 (stereo partly specified)
111 | CC1(C)[C@H](NC(=O)c2ccc(NCCCCCNc3ccc4c(c3)C(=O)N(C3CCC(=O)NC3=O)C4=O)cc2)C(C)(C)[C@H]1Oc1ccc(C#N)c(Cl)c1 (stereo partly specified)

system: not listed separately; experiment: Plasma concentration in CB17 SCID mouse at 10 mg/kg, po measured after 6 hr by LC-MS/MS analysis; assay type: ADME, organism-based; settings: not given; how it was run: as §1

concentration at 6 h [ng/mL] | SMILES
604 | CC1(C)[C@H](NC(=O)c2ccc(N3CCN(CCNc4ccc5c(c4)C(=O)N(C4CCC(=O)NC4=O)C5=O)CC3)cc2)C(C)(C)[C@H]1Oc1ccc(C#N)c(Cl)c1 (stereo partly specified)
2.9 | CC1(C)[C@H](NC(=O)c2ccc(NCCCCCNc3ccc4c(c3)C(=O)N(C3CCC(=O)NC3=O)C4=O)cc2)C(C)(C)[C@H]1Oc1ccc(C#N)c(Cl)c1 (stereo partly specified)
